Measurements as given in article PMC4758401 (Diabetes, Obesity & Metabolism, 2015).
Where two headings read alike, the source gives them in different places.

Experiments:
Type in all cases: in vivo, patients with type 1 diabetes
plasma glucose = test system: plasma glucose
[1] = Adverse events and hypoglycaemia
Method in brief: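 Four-way crossover in adults with type 1 diabetes, one visit per arm over 4 weeks. Before a 600-kcal breakfast, each arm received subcutaneous regular insulin at 30% below the usual rapid-analogue dose, plus a separate masked injection of test compound (6, 9 or 12 mcg/U insulin) or volume-matched placebo. Symptomatic hypoglycaemia was tracked for 24 h after dosing; adverse events were recorded on- and off-treatment.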

glucagon = conditions: for Reduction of AUC0–3 h for glucagon: p < 0.05
Method in brief: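 Same crossover design: test compound at 6, 9 or 12 mcg/U insulin or volume-matched placebo, each injected separately alongside subcutaneous regular insulin (30% reduced dose) just before a standard 600-kcal breakfast. Plasma immunoreactive glucagon was measured by radioimmunoassay in samples taken at −15, −5, 15, 30, 45, 60, 90, 120, 150 and 180 min. Incremental AUC0–3 h from baseline was compared with placebo by a linear mixed-effects model (sequence, period, treatment, random patient), two-sided 0.05.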

[2] = all ratios (6, 9 or 12 mcg/unit insulin)

Structure (SMILES): CC[C@H](C)[C@H](NC(=O)[C@@H]1CCCN1C(=O)CNC(=O)[C@H](Cc1ccccc1)NC(=O)[C@H](CC(N)=O)NC(=O)[C@H](CC(N)=O)NC(=O)[C@H](CO)NC(=O)[C@H](CO)NC(=O)[C@H](Cc1c[nH]cn1)NC(=O)[C@@H](NC(=O)[C@H](CC(C)C)NC(=O)[C@H](Cc1ccccc1)NC(=O)[C@H](CC(N)=O)NC(=O)[C@H](C)NC(=O)[C@H](CC(C)C)NC(=O)[C@H](CCCNC(=N)N)NC(=O)[C@H](CCC(N)=O)NC(=O)[C@@H](NC(=O)[C@H](C)NC(=O)[C@@H]1CSSC[C@H](NC(=O)[C@@H](N)CCCCN)C(=O)N[C@@H](CC(N)=O)C(=O)N[C@@H]([C@@H](C)O)C(=O)N[C@@H](C)C(=O)N[C@@H]([C@@H](C)O)C(=O)N1)[C@@H](C)O)C(C)C)C(=O)N[C@@H](CC(C)C)C(=O)N1CCC[C@H]1C(=O)N1CCC[C@H]1C(=O)N[C@H](C(=O)N[C@@H](CC(N)=O)C(=O)N[C@H](C(=O)NCC(=O)N[C@@H](CO)C(=O)N[C@@H](CC(N)=O)C(=O)N[C@H](C(=O)N[C@@H](Cc1ccc(O)cc1)C(N)=O)[C@@H](C)O)C(C)C)[C@@H](C)O [pramlintide]
- Reduction of AUC0–3 h for glucose (plasma glucose; 6 mcg/U ratio vs placebo/insulin, p < 0.001): 60%
- Glucose incremental AUC0–3 h, LS mean difference (plasma glucose; 6 mcg–placebo, p <0.001): -205.98 mg·h/dL
- Glucose incremental AUC0–3 h, LS mean difference (plasma glucose; 6–9 mcg, p 0.890): -6.04 mg·h/dL
- Glucose incremental AUC0–3 h, LS mean difference (plasma glucose; 6–12 mcg, p 0.343): 40.63 mg·h/dL
- Glucose incremental AUC0–3 h, LS mean difference (plasma glucose; 9 mcg–placebo, p <0.001): -199.93 mg·h/dL
- Glucose incremental AUC0–3 h, LS mean difference (plasma glucose; 9–12 mcg, p 0.280): 46.67 mg·h/dL
- Glucose incremental AUC0–3 h, LS mean difference (plasma glucose; 12 mcg–placebo, p <0.001): -246.60 mg·h/dL
- Reduction of 0–3‐h glucose increments (plasma glucose; [2]): > 50%
- Tolerability ([1]; all ratios (6, 9, 12 mcg/U insulin), single meal-time injection): well tolerated
- Symptomatic hypoglycaemia ([1]; during the 24‐h period after pramlintide administration, all ratios): No symptomatic hypoglycaemia occurred
- Nausea ([1]; one patient, accompanying each pramlintide/insulin ratio, able to complete each test meal): mild nausea
- Mild, asymptomatic hypoglycaemia between test meal days ([1]; one patient, after pramlintide 12 mcg/U): hypoglycaemia 5 and 7 days after receiving pramlintide 12 mcg/U
- Reduction of AUC0–3 h for glucagon (glucagon; 6 mcg/U ratio vs placebo/insulin): 57%
- Glucagon incremental AUC0–3 h, LS mean difference (glucagon; 6 mcg–placebo, p 0.041): -14.23 pg·h/mL
- Glucagon incremental AUC0–3 h, LS mean difference (glucagon; 6–9 mcg, p 0.934): 0.57 pg·h/mL
- Glucagon incremental AUC0–3 h, LS mean difference (glucagon; 6–12 mcg, p 0.945): -0.47 pg·h/mL
- Reduction of AUC0–3 h for glucagon (glucagon; 9 mcg/U ratio vs placebo/insulin): 59%
- Glucagon incremental AUC0–3 h, LS mean difference (glucagon; 9 mcg–placebo, p 0.034): -14.80 pg·h/mL
- Glucagon incremental AUC0–3 h, LS mean difference (glucagon; 9–12 mcg, p 0.879): -1.05 pg·h/mL
- Reduction of AUC0–3 h for glucagon (glucagon; 12 mcg/U ratio vs placebo/insulin): 55%
- Glucagon incremental AUC0–3 h, LS mean difference (glucagon; 12 mcg–placebo, p 0.046): -13.75 pg·h/mL
- Reduction of 0–3‐h glucagon increments (glucagon; [2]): > 50%
